Source: ChEMBL document CHEMBL1649165, “Activity profile in vitro of micafungin against Spanish clinical isolates of common and emerging species of yeasts and molds” (2009)

Columns and labels:
Type in all cases: functional
Candida albicans = test: Antimicrobial activity against Candida albicans by broth microdilution method
Summary of the method: (§1)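 Clinical isolates from human patients, tested by broth microdilution using the AFST-EUCAST reference procedure for fermentative yeasts. The MIC was read per that reference method.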

Candida parapsilosis = test: Antimicrobial activity against Candida parapsilosis by broth microdilution method; details: Lodderomyces parapsilosis; summary of the method: as §1
Candida tropicalis = test: Antimicrobial activity against Candida tropicalis by broth microdilution method; summary of the method: as §1
Nakaseomyces glabratus = test: Antimicrobial activity against Candida glabrata by broth microdilution method; summary of the method: as §1
Pichia kudriavzevii = test: Antimicrobial activity against Candida krusei by broth microdilution method; summary of the method: as §1
[1] = system: Meyerozyma guilliermondii; test: Antimicrobial activity against Candida guilliermondii by broth microdilution method; summary of the method: as §1
Clavispora lusitaniae = test: Antimicrobial activity against Candida lusitaniae by broth microdilution method; summary of the method: as §1
Kluyveromyces marxianus = test: Antimicrobial activity against Candida kefyr by broth microdilution method; summary of the method: as §1
Diutina rugosa = test: Antimicrobial activity against Candida rugosa by broth microdilution method; summary of the method: as §1
Debaryomyces hansenii = test: Antimicrobial activity against Candida famata by broth microdilution method; summary of the method: as §1
Wickerhamomyces anomalus = test: Antimicrobial activity against Candida pelliculosa by broth microdilution method; details: Hansenula anomala; summary of the method: as §1
Torulaspora delbrueckii = test: Antimicrobial activity against Candida coliculosa by broth microdilution method; summary of the method: as §1
Pichia norvegensis = test: Antimicrobial activity against Candida norvegensis by broth microdilution method; summary of the method: as §1
[Candida] intermedia = Antimicrobial activity against Candida intermedia by broth microdilution method; details: Sungouiella intermedia; summary of the method: as §1
[Candida] inconspicua = Antimicrobial activity against Candida inconspicua by broth microdilution method; details: Pichia inconspicua; summary of the method: as §1
Candida metapsilosis = test: Antimicrobial activity against Candida metapsilosis by broth microdilution method; details: Lodderomyces metapsilosis; summary of the method: as §1
Candida orthopsilosis = test: Antimicrobial activity against Candida orthopsilosis by broth microdilution method; details: Lodderomyces orthopsilosis; summary of the method: as §1
[2] = system: Kazachstania pintolopesii; test: Antimicrobial activity against Candida pintolopesii by broth microdilution method; details: Arxiozyma pintolopesii; summary of the method: as §1
[Candida] zeylanoides = Antimicrobial activity against Candida zeylanoides by broth microdilution method; details: Dujonia zeylanoides; summary of the method: as §1
Magnusiomyces capitatus = test: Antimicrobial activity against Dipodascus capitatus by broth microdilution method
Saccharomyces cerevisiae = test: Antimicrobial activity against Saccharomyces cerevisiae by broth microdilution method
Yarrowia lipolytica = test: Antimicrobial activity against Yarrowia lipolytica by broth microdilution method
Geotrichum candidum = test: Antimicrobial activity against Galactomyces geotrichum by broth microdilution method
[3] = system: Cryptococcus deneoformans; test: Antimicrobial activity against Cryptococcus neoformans var. neoformans by broth microdilution method
Summary of the method: (§2)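 Clinical isolates of nonfermentative yeasts, tested by broth microdilution following EUCAST recommendations. The only change from that method was a minor modification to improve growth.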

Trichosporon asahii = test: Antimicrobial activity against Trichosporon asahii by broth microdilution method
Summary of the method: (§3)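 Nonfermentative yeast clinical isolates (Rhodotorula, Trichosporon) tested by broth microdilution. The EUCAST yeast recommendations were followed strictly, with one minor modification to improve growth. MIC was read as the endpoint.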

Rhodotorula mucilaginosa = test: Antimicrobial activity against Rhodotorula mucilaginosa by broth microdilution method; summary of the method: as §3
Trichosporon inkin = test: Antimicrobial activity against Trichosporon inkin by broth microdilution method; summary of the method: as §3
Trichosporon ovoides = test: Antimicrobial activity against Trichosporon ovoides by broth microdilution method; summary of the method: as §3
Trichosporon dermatis = test: Antimicrobial activity against Trichosporon dermatis by broth microdilution method; details: Cutaneotrichosporon dermatis; summary of the method: as §3
Trichosporon jirovecii = test: Antimicrobial activity against Trichosporon jirovecii by broth microdilution method; details: Cutaneotrichosporon jirovecii; summary of the method: as §3
Naganishia albida = test: Antimicrobial activity against Cryptococcus albidus by broth microdilution method; summary of the method: as §2
Ustilago = test: Antimicrobial activity against Ustilago spp by broth microdilution method
Rhodotorula glutinis = test: Antimicrobial activity against Rhodotorula glutinis by broth microdilution method; summary of the method: as §3
Papiliotrema laurentii = test: Antimicrobial activity against Cryptococcus laurentii by broth microdilution method; summary of the method: as §2
Trichosporon domesticum = test: Antimicrobial activity against Trichosporon mycotoxinivorans by broth microdilution method; details: Apiotrichum domesticum
Summary of the method: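 Spanish human clinical isolates were tested as nonfermentative yeasts by broth microdilution. The method strictly followed the EUCAST recommendations, with a minor modification to improve growth, and the read-out was the MIC.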

Trichosporon = test: Antimicrobial activity against Trichosporon spp. by broth microdilution method; summary of the method: as §3

Nc1nc(=O)[nH]cc1F [FLUCYTOSINE]
8 µg/mL: MIC90 (Pichia kudriavzevii)
32 µg/mL: MIC90 [3] | MIC50 (Trichosporon asahii)
> 64 µg/mL: MIC50 (Yarrowia lipolytica) | MIC90 (Yarrowia lipolytica) | MIC90 (Trichosporon asahii) | MIC90 (Trichosporon inkin) | MIC90 (Trichosporon ovoides) | MIC90 (Trichosporon dermatis) | MIC90 (Trichosporon jirovecii) | MIC90 (Naganishia albida) | MIC90 (Ustilago) | MIC90 (Rhodotorula glutinis) | MIC90 (Papiliotrema laurentii) | MIC90 (Trichosporon domesticum) | MIC90 (Trichosporon)
4 µg/mL: MIC50 (Pichia kudriavzevii) | MIC90 (Kluyveromyces marxianus)
0.25 µg/mL: MIC90 (Candida parapsilosis) | MIC90 (Candida tropicalis) | MIC90 (Nakaseomyces glabratus) | MIC90 [1] | MIC50 (Diutina rugosa) | MIC50 (Debaryomyces hansenii) | MIC50 (Wickerhamomyces anomalus) | MIC50 (Torulaspora delbrueckii) | MIC50 (Pichia norvegensis) | MIC50 ([Candida] intermedia) | MIC50 ([Candida] inconspicua) | MIC50 (Candida metapsilosis) | MIC50 (Candida orthopsilosis) | MIC50 [2] | MIC50 ([Candida] zeylanoides) | MIC90 (Geotrichum candidum) | MIC50 (Rhodotorula mucilaginosa)
0.5 µg/mL: MIC90 (Candida albicans) | MIC50 (Kluyveromyces marxianus) | MIC90 (Saccharomyces cerevisiae)
64 µg/mL: MIC50 (Trichosporon inkin)
16 µg/mL: MIC90 (Clavispora lusitaniae) | MIC90 (Diutina rugosa) | MIC90 (Debaryomyces hansenii) | MIC90 (Wickerhamomyces anomalus) | MIC90 (Torulaspora delbrueckii) | MIC90 (Pichia norvegensis) | MIC90 ([Candida] intermedia) | MIC90 ([Candida] inconspicua) | MIC90 (Candida metapsilosis) | MIC90 (Candida orthopsilosis) | MIC90 [2] | MIC90 ([Candida] zeylanoides) | MIC50 [3] | MIC50 (Trichosporon ovoides) | MIC50 (Trichosporon dermatis) | MIC50 (Trichosporon jirovecii) | MIC50 (Naganishia albida) | MIC50 (Ustilago) | MIC50 (Rhodotorula glutinis) | MIC50 (Papiliotrema laurentii) | MIC50 (Trichosporon domesticum) | MIC50 (Trichosporon)
0.12 µg/mL: MIC50 (Candida albicans) | MIC50 (Candida parapsilosis) | MIC50 (Candida tropicalis) | MIC50 (Nakaseomyces glabratus) | MIC50 [1] | MIC50 (Clavispora lusitaniae) | MIC50 (Magnusiomyces capitatus) | MIC50 (Saccharomyces cerevisiae) | MIC50 (Geotrichum candidum)
1 µg/mL: MIC90 (Magnusiomyces capitatus) | MIC90 (Rhodotorula mucilaginosa)

OC(Cn1cncn1)(Cn1cncn1)c1ccc(F)cc1F [FLUCONAZOLE]
0.12 µg/mL: MIC50 (Candida albicans)
32 µg/mL: MIC90 (Nakaseomyces glabratus) | MIC50 (Pichia kudriavzevii) | MIC90 (Magnusiomyces capitatus)
1 µg/mL: MIC90 (Candida parapsilosis) | MIC90 (Clavispora lusitaniae)
0.25 µg/mL: MIC90 (Candida albicans) | MIC50 (Candida tropicalis) | MIC50 (Clavispora lusitaniae) | MIC50 (Kluyveromyces marxianus)
16 µg/mL: MIC50 (Magnusiomyces capitatus) | MIC50 [3] | MIC50 (Trichosporon asahii) | MIC50 (Trichosporon ovoides) | MIC50 (Trichosporon dermatis) | MIC50 (Trichosporon jirovecii) | MIC50 (Naganishia albida) | MIC50 (Ustilago) | MIC50 (Rhodotorula glutinis) | MIC50 (Papiliotrema laurentii) | MIC50 (Trichosporon domesticum) | MIC50 (Trichosporon)
0.5 µg/mL: MIC50 (Candida parapsilosis) | MIC90 (Kluyveromyces marxianus)
8 µg/mL: MIC50 (Diutina rugosa) | MIC50 (Debaryomyces hansenii) | MIC50 (Wickerhamomyces anomalus) | MIC50 (Torulaspora delbrueckii) | MIC50 (Pichia norvegensis) | MIC50 ([Candida] intermedia) | MIC50 ([Candida] inconspicua) | MIC50 (Candida metapsilosis) | MIC50 (Candida orthopsilosis) | MIC50 [2] | MIC50 ([Candida] zeylanoides) | MIC50 (Yarrowia lipolytica)
2 µg/mL: MIC90 (Candida tropicalis)
4 µg/mL: MIC50 (Nakaseomyces glabratus) | MIC50 [1] | MIC50 (Saccharomyces cerevisiae) | MIC50 (Trichosporon inkin) | MIC90 (Trichosporon inkin)
> 64 µg/mL: MIC90 (Pichia kudriavzevii) | MIC90 [1] | MIC90 (Diutina rugosa) | MIC90 (Debaryomyces hansenii) | MIC90 (Wickerhamomyces anomalus) | MIC90 (Torulaspora delbrueckii) | MIC90 (Pichia norvegensis) | MIC90 ([Candida] intermedia) | MIC90 ([Candida] inconspicua) | MIC90 (Candida metapsilosis) | MIC90 (Candida orthopsilosis) | MIC90 [2] | MIC90 ([Candida] zeylanoides) | MIC90 (Saccharomyces cerevisiae) | MIC90 (Yarrowia lipolytica) | MIC90 (Geotrichum candidum) | MIC90 [3] | MIC90 (Trichosporon asahii) | MIC50 (Rhodotorula mucilaginosa) | MIC90 (Rhodotorula mucilaginosa) | MIC90 (Trichosporon ovoides) | MIC90 (Trichosporon dermatis) | MIC90 (Trichosporon jirovecii) | MIC90 (Naganishia albida) | MIC90 (Ustilago) | MIC90 (Rhodotorula glutinis) | MIC90 (Papiliotrema laurentii) | MIC90 (Trichosporon domesticum) | MIC90 (Trichosporon)
64 µg/mL: MIC50 (Geotrichum candidum)
